Experimental data pooled from the literature.
Each line is one published result; the experiments were not run side by side.
Target: Phosphatidylinositol 4-phosphate 5-kinase type-1 alpha (PIP5K1A, Homo sapiens, UniProt Q99755)

| Structure (SMILES) | assay | setting | endpoint | result |
| --- | --- | --- | --- | --- |
| Cc1cnc(NC2CCOCC2)nc1-n1cnc(C(=O)NC(CN)c2cc(F)cc(Cl)c2)c1 (centres unmarked) | enzyme activity, inhibitor, radiometric | 1 µM | remaining activity | 100% |
| Nc1ncnc2occ(-c3ccc(NC(=O)Nc4cc(C(F)(F)F)ccc4F)cc3)c12 | enzyme activity, inhibitor | 20 µM | remaining activity | 60% |
| Cc1cc(NC(=O)c2cccc3cc(-c4cccc5[nH]nc(N)c45)ccc23)ccc1F | enzyme activity, inhibitor | 0.1 µM | activity vs control | 96% |
| Cc1ccc(C(=O)Nc2ccc(CN3CCN(C)CC3)c(C(F)(F)F)c2)cc1C#Cc1cnc2cccnn12 | enzyme activity, inhibitor | 23.5 nM | remaining activity | 79% |
| CN1CC(Oc2cnc(C#N)cc2-c2ccn3nc(NC(=O)C4CC4)cc3c2)C1 | enzyme activity, inhibitor | 1 µM | inhibition | 0% |
| CS(=O)(=O)Nc1cccc(-c2csc(NC(=O)CSc3nc4nccnc4c(=O)n3CCc3ccccc3)n2)c1 | enzyme activity, inhibitor | 10 µM | inhibition | -1% |
| Cc1ccc(NC(=O)c2ccc(C)c(C(F)(F)F)c2)cc1C#Cc1nn(C2CCC(O)CC2)c2ncnc(N)c12 (centres unmarked) | cell-free assay, inhibitor | 10 µM | remaining signal | 102% |
| CCOCCn1cc(C(=O)Nc2ccc(-n3nc(-c4cccnc4)cc3C(F)(F)F)cn2)ccc1=O | cell-free assay, competition with immobilised ligand | 1 µM | remaining binding | 100% |
| COc1cc(Cl)c(C(=O)N[C@@H](CN[C@H]2CC[C@@H](N)CC2)Cc2ccc(C#N)cc2)cc1-c1ccc(CN[C@H](C)c2ccc(C)cc2)o1 | enzyme activity, inhibitor | 1 µM | remaining activity | 106% |
| COCCOc1nc(-c2ccc(Cl)nc2)nc2c1CN(C(=O)c1ncn3ccccc13)CC2 | cell-free assay, competition with immobilised ligand | 0.1 µM | remaining binding | 100% |
| O=C(CSc1nc2nccnc2c(=O)n1CCc1ccccc1)Nc1nccs1 | enzyme activity, inhibitor | 10 µM | inhibition | -2% |
